Data as given in ChEMBL document CHEMBL4819017 (Eur J Med Chem, 2021).

biological target: Serine/threonine-protein kinase mTOR (Homo sapiens, UniProt P42345); experiment: Inhibition of recombinant human GST tagged mTOR (1360 to 2549 residues) expressed in baculovirus expression system measured by LanthaScreen assay
Method in brief: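 mTOR inhibition measured by LanthaScreen assay; IC50 values average two independent experiments.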

Row | IC50 | SMILES
1 | 0.0209 µM | COc1ncc2cc1NS(=O)(=O)c1cccc(c1)C(=O)NCc1cccc(c1)-c1ccnc3ccc-2cc13
2 | 0.0047 µM | COc1ncc2cc1NS(=O)(=O)c1cccc(c1)C(=O)NCc1cccc(c1)-c1ncnc3sc-2cc13
3 | 0.0663 µM | COc1ncc2cc1NS(=O)(=O)c1cccc(c1)C(=O)NCCn1cc(cn1)-c1cnn3ccc-2nc13
4 | 0.25 µM | COc1ncc2cc1NS(=O)(=O)c1cccc(c1)C(=O)N1CCc3ccc(cc3C1)-c1ccnc3ccc-2cc13
5 | 0.0676 µM | COc1ncc2cc1NS(=O)(=O)c1cccc(c1)C(=O)NCc1cncc(c1)-c1cnn3ccc-2nc13
6 | 0.0399 µM | COc1ncc2cc1NS(=O)(=O)c1cccc(c1)C(=O)NCc1cncc(c1)-c1ncnc3sc-2cc13
7 | 0.0041 µM | COc1ncc2cc1NS(=O)(=O)c1cccc(c1)C(=O)NCC1CCN(CC1)c1ccnc3ccc-2cc13
8 | 0.0165 µM | COc1ncc2cc1NS(=O)(=O)c1cccc(c1)C(=O)NCCn1cc(cn1)-c1ncnc3ccc-2cc13
9 | 0.0056 µM | COc1ncc2cc1NS(=O)(=O)c1cccc(c1)C(=O)NCCn1cc(cn1)-c1cnc3ccc-2nn13
10 | 0.0638 µM | COc1ncc2cc1NS(=O)(=O)c1cc(c(F)cc1F)C(=O)NCc1cccc(c1)-c1ccnc3ccc-2cc13
11 | 0.249 µM | COc1ncc2cc1NS(=O)(=O)c1cccc(c1)C(=O)NCCn1cc(cn1)-c1ccnc3ccc-2cc13
12 | 0.223 µM | COc1ncc2cc1NS(=O)(=O)c1cccc(c1)C(=O)NCc1cccc(c1F)-c1ccnc3ccc-2cc13
13 | 0.0054 µM | COc1ncc2cc1NS(=O)(=O)c1cc(c(F)cc1F)C(=O)NCc1cncc(c1)-c1ccnc3ccc-2nc13
